Source: ChEMBL document CHEMBL4513216, “Probing the Open Global Health Chemical Diversity Library for Multistage-Active Starting Points for Next-Generation Antimalarials” (ACS Infect Dis, 2020)

Assay: Toxicity liver stage against HepG2, at 10uM
Format: cell-based
Design: test concentration 10 uM, cell line HepG2-A16-CD81EGFP
Conditions: human, HepG2-A16-CD81EGFP cells; read-out: INHIBITION
How it was run: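 Uninfected HepG2-A16-CD81EGFP cells, 3 × 10^3 per well, 1536-well, plated on prespotted compound at 10 μM final, parasite-free screening media added to match infected plates; puromycin 10 μM positive, DMSO 0.5% negative; run in parallel with 48 h PbLuc assay at 37 °C, 5% CO2; viability by CellTiter-Glo luminescence, normalized to controls.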

Row | Structure (SMILES) | cytotoxicity at 10 µM [%]
1 | CC[C@H]1CN2CC[C@H]1C[C@@H]2CNCc1ccc(OC(F)(F)F)cc1 | -0.785
2 | COc1ccc(-n2ncc3c2NC(=O)CSC3C(C)C)cc1 (stereo not given) | 17.4
3 | COC(=O)CCC(=O)N1CCC2(CN(Cc3ccccc3)C2)C1 | 12.3
4 | Cc1nc(C(=O)N2CCCC(c3ccc4sc(N)nc4n3)C2)co1 (stereo not given) | -11.9
5 | Cn1cc(C(=O)N2CCCC(CN3CCCC3=O)C2)cn1 (stereo not given) | -12.6
6 | CC(C)c1nnc(CN(C)Cc2ccccc2-c2ccccc2)o1 | 5.98
7 | O=C(O)CCc1ccc(S(=O)(=O)Nc2cnn(CC3CC3)c2)cc1 | -8.35
8 | CC(NCCCn1cccn1)c1ccc(N2CCCS2(=O)=O)cc1 (stereo not given) | -0.828
9 | CC(C)(NCc1ccc(C#N)cc1)c1ccc2c(c1)OCO2 | 2.3
10 | CCOCCCC(=O)Nc1ccc(OCc2noc(C3CC3)n2)cc1 | 44.4
11 | Nc1cc2c(nn1)CCN(C(=O)Cc1ccc3c(c1)CCO3)C2 | 5.52
12 | Cc1nc(CN2CCCC(N(C)Cc3cnn(C)c3)C2)no1 (stereo not given) | -7.72
13 | Cn1cnc2c1CCN(CC(=O)N(Cc1ccsc1)C1CC1)C2 | -0.157
14 | COCCOCC(=O)Nc1cccc(CN(C)C(C)=O)c1 | -126
15 | C1CCC(NCCN2CCOCC2)C1 | -145
16 | Cc1cccc(-c2c[nH]c(C3CCCN3C(=O)C3CCOCC3)n2)c1 (stereo not given) | 1.92
17 | CN1CC(NC(=O)CCOc2cccc(Cl)c2)CC1=O (stereo not given) | -5.4
18 | O=C(NCC(=O)N1CCCCC1)c1ccc(Cl)cc1I | -11.5
19 | Cc1nn(CC(=O)N2CCN(c3ccncc3)CC2)c(C)c1Cl | -17.8
20 | O=C(c1ccco1)N1CCc2ncc(CN3CCOCC3)n2CC1 | -78.7
21 | CCN1CC2(CCC1=O)CCN(c1ccc(C(C)=O)cn1)CC2 | -8.63
22 | O=C(O)c1cccc(CC2CCN(c3cnccn3)CC2)c1 | -121
23 | CCCOc1ccc2ccccc2c1CN1CC[C@@]2(O)CCNC[C@H]2C1 | -148

Row | Structure (SMILES) | cytotoxicity at 10 µM [%]
24 | CSCc1noc(CNC(=O)c2cc(C)c(C)[nH]c2=O)n1 | 0.355
25 | Cc1ncoc1C(=O)N1CCc2[nH]nc(-c3ccc4c(c3)OCO4)c2C1 | -143
26 | CC(=O)N1CCN(C(=O)c2cc(C(C)C)no2)[C@H]2CS(=O)(=O)C[C@H]21 | -7.8
27 | Cn1c(Cn2ccnc2)nnc1C1CCN(C(=O)c2ccccn2)CC1 | -104
28 | CSc1ccc(-c2nc(CN3CCC(NC(C)=O)CC3)c(C)o2)cc1 | -2.76
29 | Cn1ccnc1C(=O)N1CCC(Cn2cc(-c3ccsc3)nn2)CC1 | -6.46
30 | Cc1nn(C)c2nc(-c3ccccn3)nc(NCCCOC(C)C)c12 | 1.5
31 | O=C1CCCCCN1Cc1ncnn1Cc1c(F)cccc1Cl | 2.14
32 | CN(CCn1ccc2ccccc21)C(=O)Cc1n[nH]c(=O)[nH]1 | -16.4
33 | CCN(CC)C1COc2c(cc(Br)c(C)c2Br)C1=O (stereo not given) | 5.77
34 | Cc1nc(C)n(C2CCCN(C(=O)c3ccc(CN(C)C)cc3)C2)n1 (stereo not given) | -1.6
35 | NC(=O)C1CCN(C(=O)NCCOc2ccc3c(c2)CCC3)CC1 | -7.07
36 | Cc1nnc2n1CCN(C(=O)c1cc(Br)c[nH]1)C2 | -10.7
37 | CN(Cc1ccc(Cl)s1)C(=O)NCc1nnc2n1CCC2 | -5.36
38 | COCCN(CCc1ccccc1)Cc1nc2c(cnn2C)c(=O)[nH]1 | -7.57
39 | Cc1cc(C[C@@H]2CCC[C@H]2NCc2c[nH]nc2-c2ccccc2)on1 | -14
40 | COc1cccc(CNC(C)C)c1OCc1ccc(C)cc1 | 0.438
41 | O=C(C1CC1)N1CCN(Cc2ccncc2)c2ncccc2C1 | -3.88
42 | COCC1CN(S(=O)(=O)N(C)C)Cc2ncn(CC3CC3)c21 (stereo not given) | 8.77
43 | c1cncc(CN2Cc3nccn3CC(Cn3cncn3)C2)c1 (stereo not given) | -136
44 | CCS(=O)(=O)N1CC[C@@H]2[C@H](CC1)N(Cc1cccnc1)CCS2(=O)=O | -3.12
45 | CC(C)N1CCOCC2(CN(Cc3ccccn3)CCO2)C1 (stereo not given) | 6.46
